Values after ≈ are worked out from the molar mass of the structure shown. Blank lines part the entries; values can stand above or below the compound they belong to. Active and inactive are the calls of the source. The calls are words filed in the database; no cut-off is given here.
Legend:
[1] = tested on: Plasmodium falciparum; assay: Antiplasmodial activity against Plasmodium falciparum 3D7A infected in red blood cells preincubated for 24 hrs followed by [3H]-hypoxanthine addition measured after 24 hrs by scintillation counting; assay type: functional, cell-based
Summary of the method: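 Whole-cell growth assay on sensitive P. falciparum strain 3D7A by [3H]hypoxanthine incorporation; two or three independent biological replicates per value.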

[2] = tested on: Liver; assay: Intrinsic clearance in human liver microsomes at 0.5 uM up to 45 mins in presence of NADPH by HPLC-MS/MS analysis; assay type: ADME, microsome; conditions: 0.75 h
[3] = Lipophilicity, log D of compound at pH 7.4 by chromatographic method; assay type: physicochemical; conditions: buffer
[4] = tested on: Plasma; assay: Drug level in Swiss CD1 mouse plasma treated with 5-([3,4'-Bipyridin]-2'-yl)-N-(4-(pyrrolidin-1-ylmethyl)phenyl)-1,3,4-oxadiazol-2-amine at 500 mg/kg, po by HPLC analysis; assay type: ADME, organism-based; conditions: in vivo
Summary of the method: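 Mice given high oral doses (250/300 and 500 mg/kg); plasma analysed by HPLC for parent compound and breakdown products, expressed as percentage levels.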

[5] = tested on: Plasmodium falciparum; assay: Antimalarial activity against Plasmodium falciparum 3D7 0087/N9 infected in SCID mouse assessed as reduction in parasitemia at 67 mg/kg, po administered 3 days post infection dosed once a day for four consecutive days measured 7 days post dose; assay type: functional, organism-based
Summary of the method: (§1)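 SCID mice engrafted with human parasite P. falciparum Pf 3D70087/N9; oral dosing started 3 days after infection, once daily for four consecutive days; parasitemia compared with untreated controls.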

[6] = Solubility of the compound in fasted state stimulated intestinal fluid at pH 6.5 by HPLC analysis; assay type: physicochemical; conditions: fasted state simulated intestinal fluid
Summary of the method: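 Solubility measured in fasted state simulated intestinal fluid, pH 6.5.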

[7] = tested on: Plasmodium falciparum; assay: Antimalarial activity against Plasmodium falciparum 3D7 0087/N9 infected in po dosed SCID mouse assessed as reduction in parasitemia administered 3 days post infection dosed once a day for four consecutive days measured after 7 days; assay type: functional; conditions: 3D7 0087/N9, po; summary of the method: as §1
[8] = Volume of distribution at steady state in CD1 mouse at 1 mg/kg, iv measured up to 24 hrs post dose by LC-MS/MS analysis; assay type: ADME, organism-based; conditions: in vivo, read-out: Vdss
Summary of the method: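 Pharmacokinetics in mouse after a single intravenous dose of 1 mg/kg.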

[9] = tested on: Plasmodium falciparum; assay: Ratio of IC50 for chloroquine/atovaquone/cycloguanil-resistant Plasmodium falciparum FCR3 infected in red blood cells to IC50 for wild type Plasmodium falciparum 3D7A infected in red blood cells; assay type: functional
[10] = Ratio of IC50 for Plasmodium falciparum HB3 infected in red blood cells to IC50 for wild type Plasmodium falciparum 3D7A infected in red blood cells; assay type: functional
[11] = tested on: HepG2; assay: Cytotoxicity against human HepG2 cells at 25 uM; assay type: cell-based; conditions: hepg2, 25 µM
Summary of the method: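 HepG2 cells exposed to compound at 25 μM to assess mammalian cytotoxicity.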

[12] = tested on: Plasmodium falciparum; assay: Ratio of IC50 for chloroquine/pyrimethamine/atovaquone-resistant Plasmodium falciparum Tm90C2B infected in red blood cells to IC50 for wild type Plasmodium falciparum 3D7A infected in red blood cells; assay type: functional
[13] = Ratio of TC50 for human HepG2 to IC50 for antiplasmodial activity against Plasmodium falciparum 3D7A infected in red blood cells
Summary of the method: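 Denominator is the asexual P. falciparum 3D7A IC50 from a [3H]hypoxanthine incorporation assay, using two or three independent biological replicates. Numerator is the 50% toxicity value in HepG2 cells, expressed as Tox50/Pf 3D7 IC50.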

[14] = tested on: Plasmodium falciparum; assay: Ratio of IC50 for chloroquine/pyrimethamine-resistant Plasmodium falciparum V1/S infected in red blood cells to IC50 for wild type Plasmodium falciparum 3D7A infected in red blood cells; assay type: functional
[15] = tested on: Plasmodium falciparum; assay: Ratio of IC50 for chloroquine/pyrimethamine-resistant Plasmodium falciparum Tm90C2A infected in red blood cells to IC50 for wild type Plasmodium falciparum 3D7A infected in red blood cells; assay type: functional
[16] = Ratio of IC50 for chloroquine/pyrimethamine-resistant Plasmodium falciparum Dd2 infected in red blood cells to IC50 for wild type Plasmodium falciparum 3D7A infected in red blood cells; assay type: functional
[17] = tested on: Plasmodium falciparum; assay: Ratio of IC50 for pyrimethamine-resistant Plasmodium falciparum TC08 infected in red blood cells to IC50 for wild type Plasmodium falciparum 3D7A infected in red blood cells; assay type: functional
[18] = tested on: Plasmodium falciparum; assay: Antimalarial activity against Plasmodium falciparum 3D7 0087/N9 infected in SCID mouse assessed as reduction in parasitemia at 120 mg/kg, po administered 3 days post infection dosed once a day for four consecutive days relative to control; assay type: functional; parameters: scale not given: the % may be the effect or the level left; summary of the method: as §1
[19] = tested on: Plasmodium falciparum; assay: Ratio of IC50 for chloroquine-resistant Plasmodium falciparum T9/94 infected in red blood cells to IC50 for wild type Plasmodium falciparum 3D7A infected in red blood cells; assay type: functional
[20] = Oral bioavailability in CD1 mouse at 10 mg/kg measured up to 24 hrs post dose by LC-MS/MS analysis; assay type: ADME, organism-based; conditions: in vivo
Summary of the method: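 Oral bioavailability in mouse after a single oral dose of 10 mg/kg.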

Compound: CN1CCc2ccc(Nc3nnc(-c4ccc(F)c(-c5cccnc5)c4)o3)cc2C1
IC50 [1]: 480 nM | intrinsic clearance [2]: 2.2 mL/min/g

Compound: CN1CCCc2ccc(Nc3nnc(-c4cccc(-c5cccnc5)c4)o3)cc2C1
IC50 [1]: 660 nM | intrinsic clearance [2]: 9.3 mL/min/g

Compound: O=C(O)c1cc(-c2cccnc2)ccn1
Drug metabolism [4]: Metabolite_Detected

Compound: CN1CCc2ccc(Nc3nnc(-c4cc(OC(F)(F)F)cc(-c5cccnc5)c4)o3)cc2C1
IC50 [1]: 220 nM | intrinsic clearance [2]: < 0.5 mL/min/g

Compound: O=C(NNC(=O)c1cc(-c2cccnc2)ccn1)Nc1ccc(CN2CCCC2)cc1
Drug metabolism [4]: Metabolite_Detected

Compound: CN1CCc2ccc(Nc3nnc(-c4cccc(-c5cccnc5)n4)o3)cc2C1
IC50 [1]: 1900 nM

Compound: CN1CCOc2ccc(Nc3nnc(-c4cccc(-c5cccnc5)c4)o3)cc2C1
ED90 [7]: > 120 mg/kg | Vd [8]: 2.6 L/kg | Ratio IC50 [9]: 1 | IC50 [1]: 70 nM | Ratio IC50 [10]: 1 | Activity [11]: Non-Toxic | Ratio IC50 [12]: 1 | Ratio [13]: >100 | Ratio IC50 [14]: 1 | Ratio IC50 [15]: 1 | Ratio IC50 [16]: 1 | Ratio IC50 [17]: 1 | Activity [18]: 81% | Ratio IC50 [19]: 1 | bioavailability [20]: 26.6% | intrinsic clearance [2]: 13.7 mL/min/g

Continued, in another order:

IC50 [1]: 90 nM | chromatographic logD [3]: 2.9
Compound: CN(C)Cc1ccc(Nc2nnc(-c3cc(-c4cccnc4)cc(C(F)(F)F)c3)o2)cn1

IC50 [1]: 30 nM
Compound: CN(C)Cc1ccc(Nc2nnc(-c3cccc(-c4cccnc4)c3)o2)cc1

IC50 [1]: 30 nM | solubility [6]: 68 µg/mL (≈ 150 µM)
Compound: CN1CCc2ncc(Nc3nnc(-c4cc(-c5cccnc5)cc(C(F)(F)F)c4)o3)cc2C1
Activity [5]: inactive

IC50 [1]: 130 nM
Compound: CN1CCc2ccc(Nc3nnc(-c4cccc(-c5cccnc5)c4)o3)nc2C1

IC50 [1]: 100 nM | intrinsic clearance [2]: 1.8 mL/min/g
Compound: CN1CCc2ccc(Nc3nnc(-c4cccc(-c5cccnc5)c4)o3)cc2C1

IC50 [1]: 30 nM | intrinsic clearance [2]: 1.45 mL/min/g
Compound: CN1CCc2ccc(Nc3nnc(-c4cncc(-c5cccnc5)c4)o3)cc2C1

IC50 [1]: 70 nM
Compound: CN1CCc2ccc(Nc3nnc(-c4ccnc(-c5cccnc5)c4)o3)cc2C1

— ChEMBL document CHEMBL4017499, “The Discovery of Novel Antimalarial Aminoxadiazoles as a Promising Nonendoperoxide Scaffold” (J Med Chem, 2017)
